# Results: publication PMC10213863 (Cell Reports Medicine, 2023)
# Several values for one entry are separate records, joined by “and”; a condition that tells them apart may be missing. Equal entries are not always repeated.
# How the values were obtained:
# TLR7 = target: T1, TLR7 (Homo sapiens, UniProt Q9NYK1); test: HEK293-NFkB-luciferase reporter cells transfected with TLR7, R848 stimulation; format: cell-based; conditions: IC50, TLR7 response in HEK transfectants, mean ± SD
# T1 sequence (Q9NYK1 27-1049): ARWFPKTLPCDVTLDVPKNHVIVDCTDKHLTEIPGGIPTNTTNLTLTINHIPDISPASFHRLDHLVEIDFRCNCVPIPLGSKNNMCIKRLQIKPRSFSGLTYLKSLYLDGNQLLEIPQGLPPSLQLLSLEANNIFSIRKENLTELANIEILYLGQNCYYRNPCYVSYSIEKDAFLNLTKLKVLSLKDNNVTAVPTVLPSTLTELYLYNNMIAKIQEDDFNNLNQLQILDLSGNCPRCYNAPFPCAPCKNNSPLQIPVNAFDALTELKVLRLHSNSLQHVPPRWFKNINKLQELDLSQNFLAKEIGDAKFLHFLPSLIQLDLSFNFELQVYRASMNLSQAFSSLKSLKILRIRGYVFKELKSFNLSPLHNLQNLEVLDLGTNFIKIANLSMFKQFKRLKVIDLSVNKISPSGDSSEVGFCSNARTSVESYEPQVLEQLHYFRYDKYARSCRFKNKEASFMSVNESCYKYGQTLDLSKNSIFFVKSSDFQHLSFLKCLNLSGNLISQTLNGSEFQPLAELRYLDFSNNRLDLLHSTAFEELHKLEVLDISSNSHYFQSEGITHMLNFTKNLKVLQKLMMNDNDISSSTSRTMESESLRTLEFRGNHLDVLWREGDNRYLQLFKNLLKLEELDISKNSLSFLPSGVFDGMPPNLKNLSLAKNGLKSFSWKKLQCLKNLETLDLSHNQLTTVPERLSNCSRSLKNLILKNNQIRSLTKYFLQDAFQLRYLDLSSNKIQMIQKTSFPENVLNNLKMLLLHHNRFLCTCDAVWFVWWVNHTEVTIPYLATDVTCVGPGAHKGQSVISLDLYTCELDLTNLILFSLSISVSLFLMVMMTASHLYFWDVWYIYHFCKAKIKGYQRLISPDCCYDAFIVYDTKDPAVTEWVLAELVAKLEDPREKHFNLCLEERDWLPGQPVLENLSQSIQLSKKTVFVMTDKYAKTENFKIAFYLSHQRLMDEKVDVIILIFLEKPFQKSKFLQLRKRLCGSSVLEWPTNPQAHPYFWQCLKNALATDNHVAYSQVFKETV
# Outline: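 HEK293-NFkB-luciferase cells stably expressing HA-tagged human TLR7 or TLR8 were pre-treated 60 min at 37°C, 5% CO2 with increasing concentrations of test compound or 0.25% v/v DMSO. They were then stimulated 6 h with R848: 0.3 μM for TLR7, 4 μM for TLR8. Luciferase activity […] was read by Bright-Glo luminescence.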
# [1] = test system: TMPD-induced peritonitis in Balb/c mice; test: Mouse TMPD peritonitis; format: in vivo; conditions: prophylactic oral b.i.d.
# Outline: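 Female Balb/c mice (5 per group) were dosed orally b.i.d. from day −1 with test compound in 0.5% MC/0.5% Tween80, or vehicle. On day 0 they were injected i.p. with 0.5 mL TMPD; naive mice were controls. Peritoneal lavage (HBSS, 2% FBS) supernatants were assayed for CCL2 by ELISA. Inflammatory monocytes were counted by flow (live/dead, CD11b, Ly6C, Ly6G). ISGs were measured by qPCR (2−ΔΔCt vs HPRT, triplicates), averaged and normalized to naive = 100%.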
smiles,measurement,setting,value
"Cc1cc(N2CCc3c(c(C)nn3CC34CCC(NC(=O)[C@@H]5COCCN5)(CC3)CC4)C2)c2cnn(C)c2n1 [MHV370, (S)-N-(4-((5-(1,6-dimethyl-1H-pyrazolo[3,4-b]pyridin-4-yl)-3-methyl-4,5,6,7-tetrahydro-1H-pyrazolo[4,3-c]pyridin-1-yl)methyl)bicyclo[2.2.2]octan-1-yl)morpholine-3-carboxamide]",IC50,TLR7,1 nM and 1.1 nM
same,ex vivo stimulated PD marker CD69 in peripheral blood,[1],reduced in peripheral blood of mice in a dose-dependent manner
same,panel of ISGs in peritoneal cells and blood,[1],dose-dependently suppressed
same,inflammatory monocytes and CCL2 in the peritoneum,[1]; day 7,dose-dependent reduction
